Laboratory results as given in ChEMBL document CHEMBL4376835, “Discovery of Nonpungent Transient Receptor Potential Vanilloid 1 (TRPV1) Agonist as Strong Topical Analgesic” (J Med Chem, 2020).
Calls of active or inactive are those of the source.

Experiments:
[1] = target: T1, Transient receptor potential cation channel subfamily V member 3 (Mus musculus) (UniProt Q8K424); assay: Agonist activity at mouse TRPV3 expressed in HEK293 cells assessed as increase in calcium influx at 10 uM incubated for 1 min by Fluo-4-AM dye based FLIPR assay; format: cell-based
T1 sequence (whole entry): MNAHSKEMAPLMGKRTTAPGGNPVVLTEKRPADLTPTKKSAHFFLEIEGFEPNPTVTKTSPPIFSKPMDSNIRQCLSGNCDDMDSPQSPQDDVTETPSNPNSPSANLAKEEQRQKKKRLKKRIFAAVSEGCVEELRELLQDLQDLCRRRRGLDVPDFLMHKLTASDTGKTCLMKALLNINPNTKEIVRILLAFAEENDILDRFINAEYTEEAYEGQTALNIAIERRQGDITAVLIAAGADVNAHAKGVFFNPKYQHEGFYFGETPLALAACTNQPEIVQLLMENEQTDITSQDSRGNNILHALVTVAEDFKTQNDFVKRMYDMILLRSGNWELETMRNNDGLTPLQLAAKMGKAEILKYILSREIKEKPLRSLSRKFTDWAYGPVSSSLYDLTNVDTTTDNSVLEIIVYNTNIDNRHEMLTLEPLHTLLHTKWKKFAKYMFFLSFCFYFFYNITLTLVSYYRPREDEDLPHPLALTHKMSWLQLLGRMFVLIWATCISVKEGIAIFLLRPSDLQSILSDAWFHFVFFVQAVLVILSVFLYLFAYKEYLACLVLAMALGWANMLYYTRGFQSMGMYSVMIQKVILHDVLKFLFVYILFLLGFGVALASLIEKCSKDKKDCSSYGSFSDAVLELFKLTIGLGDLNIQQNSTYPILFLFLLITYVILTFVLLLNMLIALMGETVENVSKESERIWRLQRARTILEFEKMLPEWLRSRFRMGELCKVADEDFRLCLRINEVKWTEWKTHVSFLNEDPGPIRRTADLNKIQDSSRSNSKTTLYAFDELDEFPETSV

[2] = target: Transient receptor potential cation channel subfamily A member 1 (Homo sapiens) (UniProt O75762); assay: Agonist activity at human TRPA1 expressed in HEK293 cells assessed as increase in calcium influx at 100 uM incubated for 1 min by Fluo-4-AM dye based FLIPR assay; format: cell-based
Procedure, shortened: (§1)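 Intracellular calcium influx read by FLIPR in cells individually transfected with TRPV1, hTRPA1, mTRPA1, mTRPV3 or mTRPM8. Each transfected line was also challenged with its own reference TRP-family agonist as a responsiveness check.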

[3] = target: Transient receptor potential cation channel subfamily A member 1 (Mus musculus) (UniProt Q8BLA8); assay: Agonist activity at mouse TRPA1 expressed in HEK293 cells assessed as increase in calcium influx at 1 uM incubated for 1 min by Fluo-4-AM dye based FLIPR assay; format: cell-based; procedure, shortened: as §1
Mus musculus [4] = assay: Induction of hypothermia in ICR mouse assessed as decrease in body temperature at 3 mg/kg, ip measured after 30 mins; format: functional, organism-based
[5] = Drug uptake in porcine skin assessed as dermal accumulation applied topically as carbopol-gel with 1% formulation measured for 8 hrs by Franz diffusion cell based in vitro transdermal delivery test; format: ADME, tissue-based, Sus scrofa, Zone of skin; details: pig
[6] = Systemic drug absorption in porcine skin assessed as drug accumulation in acceptor Franz cell applied topically as carbopol-gel with 1% formulation measured for 8 hrs by Franz diffusion cell based in vitro transdermal delivery test; format: ADME, tissue-based, Sus scrofa, Zone of skin; details: pig
[7] = Toxicity in ICR mouse assessed as skin irritation by measuring ear scratching administered topically and measured for 30 mins; details: in vivo, topical_or_ocular, 0.5 h
Procedure, shortened: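 Ear scratching test: a solution of the agent was applied to mouse ears, and scratching movements were counted over the following 30 min.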

[8] = Toxicity in ICR mouse assessed as ear edema administered topically and measured after 30 mins; details: in vivo, topical_or_ocular, 0.5 h
Procedure, shortened: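 Ear swelling test: a solution of the agent was applied to mouse ears, and ear punch biopsies were collected 30 min later and weighed.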

[9] = Toxicity in ip dosed ICR mouse administered as single dose; format: organism-based; details: in vivo
[10] = Toxicity in po dosed ICR mouse administered as single dose; format: organism-based; details: in vivo
Rattus norvegicus = assay: Analgesic activity in ip dosed L5/L6 spinal nerve ligation-induced neuropathic pain Sprague-Dawley rat model assessed as increase in paw withdrawal threshold in response to von frey filament compound administered at day 14 after ligation and measured up to 1.5 hrs after drug dosing by up and down method; format: functional
Procedure, shortened: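 Rat spinal nerve ligation model of neuropathic pain. Compound was given i.p. at 1, 2, 5 or 10 mg/kg; a gabapentin 65 mg/kg i.p. arm and a saline i.p. arm were run alongside. Von Frey withdrawal thresholds were taken pre-surgery and on days 1, 7 and 14, then at 0.5, 1 and 1.5 h post-dose. Mean±SEM, n=7-8.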

Mus musculus [11] = assay: Analgesic activity in ip dosed formalin-induced nociception ICR mouse model assessed as reduction in pain behaviour by measuring less licking of formalin injected hind paw pretreated with compound 30 mins prior to formalin induction by formalin test; format: functional
Procedure, shortened: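 Mice were dosed i.p. with 0.1–10 mg/kg, with vehicle and gabapentin (50, 100 mg/kg i.p.) arms. 2% formalin was injected into the dorsal hindpaw, and paw-licking time was recorded for the first phase (5 min) and the second phase (20–30 min). ED50 was taken from the dose–response. Mean±SEM, n=8.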

[12] = target: Transient receptor potential cation channel subfamily M member 8 (Mus musculus) (UniProt Q8R4D5); assay: Agonist activity at mouse TRPM8 expressed in HEK293 cells assessed as increase in calcium influx at 1 uM incubated for 1 min by Fluo-4-AM dye based FLIPR assay; format: cell-based
Sequence of Transient receptor potential cation channel subfamily M member 8 (Mus musculus) (Q8R4D5 whole entry): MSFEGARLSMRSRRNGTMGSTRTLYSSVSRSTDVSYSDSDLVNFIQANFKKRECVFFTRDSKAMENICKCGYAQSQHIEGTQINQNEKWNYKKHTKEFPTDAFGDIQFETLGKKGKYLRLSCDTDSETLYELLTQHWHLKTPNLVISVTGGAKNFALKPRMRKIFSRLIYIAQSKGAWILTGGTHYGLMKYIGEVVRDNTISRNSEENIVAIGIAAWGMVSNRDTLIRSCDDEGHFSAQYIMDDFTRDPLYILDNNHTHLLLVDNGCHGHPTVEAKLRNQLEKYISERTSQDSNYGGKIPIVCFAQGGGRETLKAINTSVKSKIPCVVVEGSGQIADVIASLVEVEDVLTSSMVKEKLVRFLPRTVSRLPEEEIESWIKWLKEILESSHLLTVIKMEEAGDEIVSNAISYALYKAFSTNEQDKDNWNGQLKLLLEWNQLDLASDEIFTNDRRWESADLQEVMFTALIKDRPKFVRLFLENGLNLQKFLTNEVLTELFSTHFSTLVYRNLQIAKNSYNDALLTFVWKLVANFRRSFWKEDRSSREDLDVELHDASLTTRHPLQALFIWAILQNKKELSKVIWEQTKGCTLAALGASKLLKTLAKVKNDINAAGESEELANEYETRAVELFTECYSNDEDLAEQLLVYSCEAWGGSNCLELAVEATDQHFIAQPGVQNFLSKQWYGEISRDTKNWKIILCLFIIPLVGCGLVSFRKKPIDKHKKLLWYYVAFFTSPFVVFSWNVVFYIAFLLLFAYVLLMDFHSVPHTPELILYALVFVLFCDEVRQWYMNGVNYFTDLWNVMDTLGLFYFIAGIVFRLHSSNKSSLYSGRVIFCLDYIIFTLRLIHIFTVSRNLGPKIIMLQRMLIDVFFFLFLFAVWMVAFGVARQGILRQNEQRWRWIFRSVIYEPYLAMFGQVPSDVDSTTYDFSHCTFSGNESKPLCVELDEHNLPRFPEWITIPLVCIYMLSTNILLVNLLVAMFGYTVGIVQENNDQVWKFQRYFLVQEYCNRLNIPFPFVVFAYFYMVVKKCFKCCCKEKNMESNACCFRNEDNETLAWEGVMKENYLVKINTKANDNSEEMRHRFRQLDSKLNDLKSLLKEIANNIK

Sequence of Transient receptor potential cation channel subfamily A member 1 (Homo sapiens) (O75762 whole entry): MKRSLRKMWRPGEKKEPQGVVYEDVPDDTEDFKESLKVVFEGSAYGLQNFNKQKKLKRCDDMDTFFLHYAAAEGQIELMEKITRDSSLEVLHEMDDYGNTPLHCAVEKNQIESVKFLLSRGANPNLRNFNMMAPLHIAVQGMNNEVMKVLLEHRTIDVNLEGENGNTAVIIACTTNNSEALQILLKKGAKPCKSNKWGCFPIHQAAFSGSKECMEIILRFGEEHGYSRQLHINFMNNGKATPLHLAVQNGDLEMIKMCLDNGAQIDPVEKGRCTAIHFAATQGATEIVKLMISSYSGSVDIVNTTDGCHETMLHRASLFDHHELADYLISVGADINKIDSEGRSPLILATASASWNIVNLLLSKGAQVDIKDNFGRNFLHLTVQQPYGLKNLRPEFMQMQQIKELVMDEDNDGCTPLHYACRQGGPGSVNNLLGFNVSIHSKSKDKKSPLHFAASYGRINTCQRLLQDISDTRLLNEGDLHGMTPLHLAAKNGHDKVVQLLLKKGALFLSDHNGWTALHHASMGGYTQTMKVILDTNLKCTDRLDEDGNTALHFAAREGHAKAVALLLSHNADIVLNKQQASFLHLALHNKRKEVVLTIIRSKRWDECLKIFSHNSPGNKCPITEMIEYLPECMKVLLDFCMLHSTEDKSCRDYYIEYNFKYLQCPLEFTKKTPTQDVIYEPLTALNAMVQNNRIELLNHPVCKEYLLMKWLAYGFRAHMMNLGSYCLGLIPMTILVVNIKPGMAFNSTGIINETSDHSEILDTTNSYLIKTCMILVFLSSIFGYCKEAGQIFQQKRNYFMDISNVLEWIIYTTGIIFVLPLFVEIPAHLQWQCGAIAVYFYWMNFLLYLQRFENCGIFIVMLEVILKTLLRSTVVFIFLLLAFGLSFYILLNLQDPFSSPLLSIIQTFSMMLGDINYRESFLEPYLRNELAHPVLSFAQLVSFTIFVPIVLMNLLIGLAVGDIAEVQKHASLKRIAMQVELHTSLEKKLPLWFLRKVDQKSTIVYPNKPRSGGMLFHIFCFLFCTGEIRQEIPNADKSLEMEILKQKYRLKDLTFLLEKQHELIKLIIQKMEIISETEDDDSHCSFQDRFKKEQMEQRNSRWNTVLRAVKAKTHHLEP
Sequence of Transient receptor potential cation channel subfamily A member 1 (Mus musculus) (Q8BLA8 whole entry): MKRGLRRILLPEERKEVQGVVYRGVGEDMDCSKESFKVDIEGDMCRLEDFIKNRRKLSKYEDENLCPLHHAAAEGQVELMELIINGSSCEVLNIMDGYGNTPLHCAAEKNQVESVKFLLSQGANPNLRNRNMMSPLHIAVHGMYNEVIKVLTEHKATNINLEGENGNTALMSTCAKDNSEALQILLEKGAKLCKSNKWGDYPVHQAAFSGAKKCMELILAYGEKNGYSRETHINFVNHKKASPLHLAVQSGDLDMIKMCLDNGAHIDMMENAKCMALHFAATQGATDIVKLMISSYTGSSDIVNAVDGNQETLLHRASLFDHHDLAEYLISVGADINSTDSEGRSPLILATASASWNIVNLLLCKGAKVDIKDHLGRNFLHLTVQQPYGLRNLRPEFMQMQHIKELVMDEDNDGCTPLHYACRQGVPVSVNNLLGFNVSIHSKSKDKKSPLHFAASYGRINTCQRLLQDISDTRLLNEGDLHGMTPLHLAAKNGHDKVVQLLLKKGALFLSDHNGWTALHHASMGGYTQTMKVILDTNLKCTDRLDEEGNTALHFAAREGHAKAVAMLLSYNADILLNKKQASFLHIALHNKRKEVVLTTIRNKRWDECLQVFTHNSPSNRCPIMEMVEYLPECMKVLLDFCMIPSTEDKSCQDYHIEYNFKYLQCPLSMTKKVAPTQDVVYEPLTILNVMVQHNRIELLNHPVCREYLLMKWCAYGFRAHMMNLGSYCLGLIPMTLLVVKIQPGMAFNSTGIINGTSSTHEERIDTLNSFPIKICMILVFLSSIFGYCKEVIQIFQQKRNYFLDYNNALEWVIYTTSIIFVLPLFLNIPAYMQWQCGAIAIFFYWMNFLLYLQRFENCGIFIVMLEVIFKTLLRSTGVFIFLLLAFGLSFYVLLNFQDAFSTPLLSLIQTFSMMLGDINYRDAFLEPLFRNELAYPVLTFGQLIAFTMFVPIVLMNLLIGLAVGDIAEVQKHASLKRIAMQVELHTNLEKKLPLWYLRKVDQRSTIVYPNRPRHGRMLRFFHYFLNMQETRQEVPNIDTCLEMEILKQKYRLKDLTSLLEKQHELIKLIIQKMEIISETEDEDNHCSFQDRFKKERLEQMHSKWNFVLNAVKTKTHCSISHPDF

CC12CCC(CC1=O)C2(C)C (stereo not drawn)
Activity [1]: Active

O=C/C=C/c1ccccc1
Activity [2]: Active
Activity [3]: Active

COc1cc(CNC(=O)CCCC/C=C/C(C)C)ccc1O [CAPSAICIN]
Activity (Mus musculus [4]): Active
Drug uptake [5]: Active
Drug absorption [6]: Active
Activity [7]: Toxic
Activity [8]: Toxic
LD50 [9]: 7.5 mg/kg
LD50 [10]: 119 mg/kg

NCC1(CC(=O)O)CCCCC1 [GABAPENTIN]
ED50 (Rattus norvegicus): ≥ 30 mg/kg
ED50 (Mus musculus [11]): ≥ 40 mg/kg

CC1CCC(C(C)C)C(O)C1 (stereo not drawn)
Activity [12]: Active
